Assay outcomes from PubChem.
Compounds with a hit are over-represented: about 2.4% of the library has one in this group of screens.
aDG glyco act = activators of alpha-DG glycosylation, primary screen, uHTS, Pro5-aDG cells, AlphaScreen. alpha-DG glycosylation AlphaScreen (IIH6); 0% Pro5, 100% B10-LARGE cell signal. 0.22% of 360,000 active. activation, % at 10 µM;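 active = activation of at least 8% versus controls, or a plate z-score of at least 8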;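 note: Pro5 are CHO cells carrying HIG-tagged alpha-DG that lacks glycosylation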
MPTP inh = mitochondrial permeability transition pore inhibitors, primary screen, biochemical, isolated mouse mitochondria, absorbance | inhibition, % at 10 µM | Ca2+ swelling absorbance, 30 min | 1.4% of 360,000 active;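 active = inhibition of 50% or more, scaled per plate between neutral and stimulator controls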;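 note: 0% = DMSO wells given calcium and 100% = 1 mM EGTA wells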
NR2E3 ag-1 = inhibitors of NR2E3-RetCOR corepressor binding, primary screen, NR2E3 agonist project, biochemical, TR-FRET, GST-NR2E3, biotin-RetCOR; Photoreceptor-specific nuclear receptor (Homo sapiens), Q9Y5X4; inhibition of corepressor binding, % at 4.78 µM; 1536-well; 0.12% of 320,000 active;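 active = percent inhibition above the cutoff of mean plus 3 SD of all tested compounds, set per screening campaign, cut at about 20% in these data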;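 note: 0% = DMSO wells and 100% = biotin wells as full block of FRET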
Target sequence (Q9Y5X4 whole entry, looked up): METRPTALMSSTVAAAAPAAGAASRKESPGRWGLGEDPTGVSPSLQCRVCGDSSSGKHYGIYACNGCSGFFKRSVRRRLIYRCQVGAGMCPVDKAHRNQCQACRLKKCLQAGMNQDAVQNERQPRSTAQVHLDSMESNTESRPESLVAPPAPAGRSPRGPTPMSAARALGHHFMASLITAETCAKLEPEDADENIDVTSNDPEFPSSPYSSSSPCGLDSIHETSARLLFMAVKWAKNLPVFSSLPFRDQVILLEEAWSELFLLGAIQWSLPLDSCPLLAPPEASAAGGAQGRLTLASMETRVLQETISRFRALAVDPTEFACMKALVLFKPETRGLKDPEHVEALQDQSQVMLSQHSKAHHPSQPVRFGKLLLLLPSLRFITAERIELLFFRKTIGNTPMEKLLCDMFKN
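System: GST-tagged NR2E3 plus biotinylated RetCOR corepressor; Buffer or medium: pH 7.5 Tris-based buffer; Probe or stimulus: RetCOR corepressor, biotinylated, 7 nM; Doses: compound at 4.8 µM, single dose; Schedule: 5 h incubation at 4 °C; Technique: time-resolved FRET; Evaluation: percent inhibition of TR-FRET ratio; Replication: one well per compound, singlicate testing.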
NR2E3 ag-2 = NR2E3 agonists in two-hybrid cells, primary screen, cell-based, luminescence, CHO-S, Gal4-NCOR/VP16-NR2E3; AID 602229, 2012; Photoreceptor-specific nuclear receptor (Homo sapiens), Q9Y5X4; luciferase; inhibition of corepressor binding, % at 3.98 µM; 0.35% of 360,000 active;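 active = inhibition above the mean of all tested compounds plus 3 SD, cut at about 70% in these data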;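 note: 0% = DMSO with NR2E3 transfected cells and 100% = cells lacking NR2E3 construct; higher means lower luciferase signal from less NR2E3 corepressor binding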
Jurkat NFkB inh = inhibitors of induced NF-kB luciferase reporter, primary screen, TCR NF-kB activation inhibitor project, cell-based, luminescence, uHTS | Jurkat, PMA/ionomycin-induced NF-kB luciferase reporter | inhibition, % at 4 µM | 0.53% of 330,000 active; in the data active = inhibition above about 50%
697 NFkB inh = inhibitors of PMA/ionomycin-induced NF-kB reporter, 697 cells, primary screen, B-cell NF-kB inhibitor project, cell-based, luminescence, uHTS | 697 B-cell NF-kB luciferase reporter, 16 h | inhibition, % at 4 µM | 0.33% of 330,000 active; in the data active = inhibition above about 35%
697 NFkB conf = PMA/ionomycin-induced NF-kB reporter inhibitors, 697 retest, confirmation, B-cell NF-kB inhibitor project, cell-based, luminescence, single concentration | shares compounds with 697 NFkB inh | 697 B-cell NF-kB luciferase, 16 h | inhibition, % at 4 µM | 35% of 2,000 active | AID 449746, 2010; in the data active = inhibition mostly above about 28%, no sharp cut-off; inactive = mostly below about 22%
An asterisk follows results filed as active; i = inactive; · = no result given.

SMILES	aDG glyco act	MPTP inh	NR2E3 ag-1	NR2E3 ag-2	Jurkat NFkB inh	697 NFkB inh	697 NFkB conf
Cn1c(=O)c2c(SCC(=O)Nc3ccccc3F)nc(C3CC3)nc2n(C)c1=O	0	1	-2	-32	1	-21	·
COc1ccc(C(=O)c2coc3ccc(OC(C)=O)cc23)cc1	0	3	-3	-112	-124	-279	-312
O=C(O)c1sc2cc(C(F)(F)F)cnc2c1-c1ccccc1	0	0	-1	8	-10	-4	·
Cc1nn(CC(=O)NC(C)C(C)C)c(C)c1S(=O)(=O)N1CCCCC1 (stereo not given)	0	0	·	5	4	12	·
C(=N\Nc1nc(-c2cccnc2)nc2ccccc12)/c1ccccc1	0	3	1	-8	-16	-25	·
COc1cccc(C(=O)Nc2ccc3c(c2)CCCN3C(=O)c2cccs2)c1OC	0	0	-3	-22	-9	-45	·
COc1ccccc1NC(=O)C1=C(C)NC2=C(C(=O)CCC2)C1c1ccc2c(c1)OCO2 (stereo not given)	0	0	2	11	4	4	·
CCC(C)N1C(=O)/C(=C/c2c(NCCCOC(C)C)nc3c(C)cccn3c2=O)SC1=S (stereo not given)	0	12	3	-17	13	38*	34*
Cc1ccnc(NS(=O)(=O)c2cc([N+](=O)[O-])ccc2C)c1	0	2	1	-11	-6	36*	-4
O=S(=O)(NCC1CCCO1)c1ccccc1 (stereo not given)	0	1	0	-2	-7	-5	·
O=C(Nc1ccc(C(=O)N2CCCC2)cc1)C1CC1	0	-1	·	-20	·	·	·
Cc1ccc2nc(NC(=O)c3ccco3)sc2c1	0	-1	-10	-45	-52	-250	-271
Cc1cc(NC(=O)C(C)SCC(=O)Nc2ccccc2OC(F)F)no1 (stereo not given)	0	0	-3	-13	-9	3	·
CC(C)CN(C(=O)COC(=O)C12CC3CC(CC(O)(C3)C1)C2)c1c(N)n(Cc2ccccc2)c(=O)[nH]c1=O	0	-2	·	-2	·	·	·
O=C(Cc1ccc(Cl)cc1)Nc1ccc(S(=O)(=O)Nc2ncccn2)cc1	0	1	1	-1	10	6	·
O=C(CN1CCN(CC(=O)Nc2ccccc2Cl)CC1)NCC1(N2CCCCC2)CCCCC1	0	0	1	-2	8	11	·
O=C1c2ccccc2C(=O)C1c1nccc2ccccc12	0	1	1	-176	-43	-321	-271
O=C(CCNC(=O)c1ccccc1)NCC1CCCCC1	1	0	-5	23	1	13	·
CC1CCC(C(C)C)C(OCC(O)CN2CCOCC2)C1 (stereo not given)	0	0	-2	-13	31	3	·
CCOC(=O)c1c(CC(C)C)csc1NC(=O)c1ccccc1C(=O)O	0	2	7	12	-5	-15	·
COc1cccc(/C=N\NC(C)=O)c1OC/C=C/c1ccccc1	0	-1	·	-8	0	1	·
CN1/C(=C\C(=O)C[n+]2cccc(Br)c2)C(C)(C)c2ccccc21	0	0	-2	-5	42	22	·
NC(=O)CC(NC(=O)Cc1ccc(Br)cc1)c1ccc(NC2CCCCCCC2)c([N+](=O)[O-])c1 (stereo not given)	0	0	·	-12	·	·	·
Cc1cccc(NC(=O)CCNC(=O)c2ccc(Br)cc2)c1C	0	-1	·	-9	·	·	·
CCCCNC(=O)c1nc(C2CCN(S(=O)(=O)c3c(OC)cccc3OC)CC2)oc1-c1ccccc1	0	1	·	·	·	·	·
SMILES	aDG glyco act	MPTP inh	NR2E3 ag-1	NR2E3 ag-2	Jurkat NFkB inh	697 NFkB inh	697 NFkB conf
COc1ccc(-c2nc(-c3ccc(C(=O)O)cc3)no2)cc1	0	0	4	-161	-17	-315	-353
NC(=O)COc1cccc(/C=N/NC(=O)c2ccc(-n3cccc3)cc2)c1	0	3	0	-23	10	52*	-7
CCn1c(SCC(=O)Nc2ccc(-c3nc4ccc(C)cc4s3)cc2)nnc1-c1ccccc1	·	·	-19	·	-76	-326	-189
O=C1NC[C@@H](CCCCN2CCN(CC3CCCCC3)C(=O)C2=O)N(CC2CCCCC2)C1=O	0	0	·	9	·	·	·
COc1ccc(N2CCN(C(=O)c3cccc(S(=O)(=O)N4CCc5ccccc54)c3)CC2)cc1	0	2	·	-6	-6	7	·
O=C(COc1ccc(-n2ccnc2)cc1)Nc1cccc(F)c1	0	20	-3	3	-2	13	·
CCOC(=O)C(C)c1n[nH]c(=O)c2ccccc12 (stereo not given)	0	0	0	-14	-1	38*	12
CC1CCN(C(=O)c2ccc(NS(=O)(=O)c3ccc4[nH]c(=O)[nH]c4c3)cc2)CC1	0	0	-3	-5	9	7	·
NC(=O)c1sc2nc(-c3ccccc3)ccc2c1N	0	0	4	-116	-22	-77	·
CC1=CC(C)(C)Nc2ccc(OC(=O)C(C)N3C(=O)c4ccccc4C3=O)cc21 (stereo not given)	0	12	-2	12	5	67*	55*
CCOC(=O)c1cc2c(=O)n3ccccc3nc2n(C)c1=NC(=O)c1c(-c2c(F)cccc2Cl)noc1C	0	5	2	1	-15	48*	5
CCOC(=O)c1cccc(NC(=O)c2c(NCc3ccccc3)[nH]c(=O)[nH]c2=O)c1	1	1	4	-22	12	-13	·
O=C(Cc1ccc(Cl)cc1)Nc1ccccc1Sc1ccccc1	0	10	-1	-9	1	-6	·
CC(=O)c1c[nH]c(C(=O)Nc2ccc(N3CCCCCC3)cc2)c1	0	1	-7	-37	-10	40*	13
COc1cc(OC)c(/C=N/NC(N)=S)cc1Br	0	0	-3	-18	-9	55*	18*
CC(C)c1ccc(NC(=O)[C@H](Cc2c[nH]c3ccccc23)NC(=O)[C@@H]2Cc3ccccc3CN2)cc1	4	38	2	-8	-35	i	-92
CC(=O)N1c2ccccc2S(=O)(=O)c2ccccc21	0	-2	3	1	-10	-21	·
COc1ccc(-n2nnnc2SCC(=O)NCCc2ccccc2)cc1OC	1	0	3	-4	-2	1	·
Cc1cnc(C(=O)NC(C)CCc2ccccc2)cn1 (stereo not given)	0	0	4	0	11	7	·
